Where two headings read alike, the source gives them in different places.
Tests used:
[1] = tested on: NLRP3 inflammasome; experiment: NLRP3 inflammasome stimulation of J774A.1 macrophages; format: cell-based, mouse
[2] = tested on: NLRP3 inflammasome; experiment: NLRP3 inflammasome stimulation of human monocyte-derived macrophages; format: cell-based; settings: Macrophage
[3] = tested on: caspase-1; experiment: Caspase-1 activity assay in J774A.1 cell lysates; format: cell-based, mouse; settings: J774A.1, LPS/NIG, 50 µM, P = 0.003
[4] = tested on: J774A.1 cells; experiment: LDH release from J774A.1 cells; format: cell-based, mouse; settings: J774A.1, LPS/ATP, P < 0.05
Summary of the method: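 J774A.1 cells were stimulated with LPS plus ATP in the presence of increasing concentrations of test compound. LDH release was measured and reported as mean ± SEM. Data are representative of three independent experiments.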

[5] = tested on: mRNA levels of nlrp3, asc, caspase1, il1b, and il18; experiment: Real-time PCR of inflammasome genes in J774A.1 cells; format: cell-based, mouse; settings: J774A.1, LPS/ATP, 100 to 0.1 µM
[6] = tested on: NLRP3 inflammasome; experiment: Noncanonical NLRP3 inflammasome activation in THP-1 cells; format: cell-based; settings: Homo sapiens, THP-1, read-out: maximal inhibition of IL-1β release
Summary of the method: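 Wild-type and nlrp3-deficient human THP-1 cells were primed with the […] agonist Pam3CSK4, then transfected with LPS in the presence of test compound. IL-1β release was measured.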

[7] = tested on: Src; experiment: Phosphoarray assay in HMDM; format: cell-based, human; settings: LPS/nigericin, 10 µM, one donor
[8] = tested on: Fyn; experiment: Phosphoarray assay in HMDM; format: cell-based, human; settings: LPS/nigericin, 10 µM, one donor
[9] = tested on: Hck; experiment: Phosphoarray assay in HMDM; format: cell-based, human; settings: LPS/nigericin, 10 µM, one donor
[10] = tested on: STAT3; experiment: Phosphoarray assay in HMDM; format: cell-based, human; settings: LPS/nigericin, 10 µM, one donor
[11] = target: T1, NLRP3-ASC (Mus musculus, UniProt Q8R4B8); experiment: Immunoprecipitation of NLRP3-ASC association in J774A.1 cells; format: cell-based; settings: J774A.1, LPS and nigericin
[12] = target: Human recombinant NLRP3 (Homo sapiens, UniProt Q96P20); experiment: NLRP3 ATPase activity; format: biochemical; settings: cell-free, 1 and 10 µM
Summary of the method: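 Cell-free ATPase activity of recombinant NLRP3 was measured with test compound (n = 3). Bay11-7082 and 3,4-methylenedioxy-β-nitrostyrene served as positive-control NLRP3 inhibitors (n = 2 each).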

[13] = target: T1, NLRP3-ASC; experiment: Immunofluorescence and FRET analysis of NLRP3-ASC in J774A.1 cells; format: cell-based; settings: J774A.1, LPS and nigericin, 10 µM
Summary of the method: (§1)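 J774A.1 cells stimulated with LPS plus nigericin with test compound at 10 µM. After PBS wash: fixed and permeabilised in 70–30 acetone–methanol, blocked 1 h in 10% normal donkey serum. […] Then Alexa555/Alexa488 secondaries 1 h at room temperature, DAPI nuclei. FRET = Transfer − (Fd/D) − (Fa/Aa). Three independent experiments.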

[14] = target: NLRP3-caspase-1 (Mus musculus, UniProt Q8R4B8); experiment: FRET analysis of NLRP3-caspase-1 in J774A.1 cells; format: cell-based; settings: J774A.1, LPS and nigericin, 10 µM
Summary of the method: as §1

[15] = target: P2X7R (Homo sapiens, UniProt Q99572); experiment: Whole-cell patch-clamp recordings on LPS-primed U937 cells; format: cell-based; settings: 100 µM BzATP, OLT1177 0.1 nM and 100 µM
Summary of the method: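 U937 cells on poly-L-lysine-coated dishes were primed with 1 μg/mL E. coli LPS for 5 h. Whole-cell patch clamp at room temperature, holding −60 mV. BzATP was diluted from a 100-mM stock to 100 µM in bath solution and applied by pressure microperfusion. Test compound (0.1 nM, 100 µM) was given in parallel cultures. ΔI compared by Wilcoxon signed-rank, shown as median with 25th–75th percentiles.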

[16] = tested on: NLRC4 inflammasome; experiment: NLRC4 inflammasome activation in J774A.1 cells; format: cell-based, mouse; settings: J774A.1, LPS and flagellin
Summary of the method: (§2)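 J774A.1 murine macrophages primed with LPS, then stimulated with the dsDNA analog Poly(dA:dT) for AIM2 or with flagellin for NLRC4, in the presence of test compound. Secreted mature IL-1β and TNFα were measured in supernatants. Data are mean ± SEM from three independent experiments.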

[17] = tested on: AIM2 inflammasome; experiment: AIM2 inflammasome activation in J774A.1 cells; format: cell-based, mouse; settings: J774A.1, LPS and Poly(dA:dT)
Summary of the method: as §2

[18] = tested on: NLRP3 inflammasome; experiment: IL-1β release from freshly obtained human blood neutrophils; format: cell-based; settings: primary human neutrophils
Summary of the method: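 Freshly obtained human blood neutrophils were stimulated with LPS and ATP with test compound at 0.1, 1 and 10 µM. Supernatant IL-1β was measured by ELISA, and mature 17 kDa IL-1β by Western blot. IL-1β precursor was measured in the cell lysates. Data are mean ± SEM of cells from three healthy donors.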

[19] = tested on: caspase-1; experiment: Caspase-1 activity in human neutrophils; format: cell-based; settings: LPS/ATP, 50 and 10 µM
Summary of the method: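 Primary blood neutrophils from three healthy donors were stimulated with LPS and ATP in the presence of test compound. Caspase-1 activity was then measured. Data are mean ± SEM across donors.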

[20] = tested on: il1b, caspase1, and nlrp3 mRNA levels; experiment: Real-time PCR in human neutrophils; format: cell-based; settings: LPS/ATP
Summary of the method: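 Human neutrophils from four healthy donors were stimulated with LPS and ATP in the presence of test compound. Levels of il1b, caspase1 and nlrp3 mRNA are expressed as fold change, mean ± SEM.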

[21] = tested on: mice challenged with LPS-induced systemic inflammation; experiment: In vivo LPS challenge; design: species or system mouse
Summary of the method: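 Male C57BL/6J mice (22–26 g) received 200 mg/kg in 200 µL saline i.p. every 12 h × 5, or saline alone. One hour after the last dose: LPS (E. coli 055:B5) 5 mg/kg i.p., killed 2 h later. Peritoneal lavage with 10 mL cold PBS, spun 1,000 × g, 5 min. Spleen, lung, liver and quadriceps homogenates spun 13,000 × g, 20 min, 4 °C; cytokines normalised to total protein. n = 7–8 per group.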

[22] = tested on: muscle metabolism; experiment: Metabolomics analysis of quadriceps muscle after in vivo LPS challenge; design: species or system mouse; settings: mice, muscle 2 h after LPS, vs vehicle
Summary of the method: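 Mice were treated with test compound or vehicle and challenged with LPS i.p. Muscle was excised 2 h after LPS for metabolomic profiling of glutathione species, adenylates and TCA intermediates. Results are in arbitrary units, mean ± SEM, n = 3 mice per group.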

[23] = 200 mg/kg i.p. every 12 h for five doses, 2 h after i.p. LPS 5 mg/kg
[24] = 200 mg/kg i.p. x5, 2 h after LPS, organ homogenates

T1 sequence (Q8R4B8 whole entry): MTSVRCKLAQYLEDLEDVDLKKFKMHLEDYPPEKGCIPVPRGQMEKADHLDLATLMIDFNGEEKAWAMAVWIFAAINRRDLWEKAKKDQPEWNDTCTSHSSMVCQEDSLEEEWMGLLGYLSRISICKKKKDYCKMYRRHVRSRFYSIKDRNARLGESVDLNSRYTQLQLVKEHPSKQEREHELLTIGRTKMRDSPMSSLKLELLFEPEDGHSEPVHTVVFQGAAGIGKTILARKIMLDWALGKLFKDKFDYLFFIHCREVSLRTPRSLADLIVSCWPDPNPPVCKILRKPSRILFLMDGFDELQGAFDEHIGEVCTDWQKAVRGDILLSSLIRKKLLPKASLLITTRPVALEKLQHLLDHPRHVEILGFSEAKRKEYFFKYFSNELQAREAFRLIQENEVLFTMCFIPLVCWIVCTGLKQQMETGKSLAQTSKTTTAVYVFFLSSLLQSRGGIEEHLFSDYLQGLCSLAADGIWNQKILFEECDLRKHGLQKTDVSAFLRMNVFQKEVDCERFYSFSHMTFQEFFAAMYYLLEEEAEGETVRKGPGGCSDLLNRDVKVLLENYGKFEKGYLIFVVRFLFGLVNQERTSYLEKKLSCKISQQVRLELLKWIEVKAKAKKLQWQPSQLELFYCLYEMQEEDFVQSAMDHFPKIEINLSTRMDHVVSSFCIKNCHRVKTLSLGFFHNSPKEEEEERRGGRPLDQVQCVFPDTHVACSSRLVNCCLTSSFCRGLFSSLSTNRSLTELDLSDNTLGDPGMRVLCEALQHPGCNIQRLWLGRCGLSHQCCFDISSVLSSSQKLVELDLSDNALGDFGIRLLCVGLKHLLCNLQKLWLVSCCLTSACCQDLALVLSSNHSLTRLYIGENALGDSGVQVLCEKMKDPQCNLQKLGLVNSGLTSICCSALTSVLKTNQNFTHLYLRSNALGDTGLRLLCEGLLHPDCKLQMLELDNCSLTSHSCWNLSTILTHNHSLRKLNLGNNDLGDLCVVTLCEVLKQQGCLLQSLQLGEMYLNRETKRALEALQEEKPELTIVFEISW
Chain of NLRP3-caspase-1 (Q8R4B8 whole entry): as above
Chain of P2X7R (Q99572 whole entry, the tested form may be a part): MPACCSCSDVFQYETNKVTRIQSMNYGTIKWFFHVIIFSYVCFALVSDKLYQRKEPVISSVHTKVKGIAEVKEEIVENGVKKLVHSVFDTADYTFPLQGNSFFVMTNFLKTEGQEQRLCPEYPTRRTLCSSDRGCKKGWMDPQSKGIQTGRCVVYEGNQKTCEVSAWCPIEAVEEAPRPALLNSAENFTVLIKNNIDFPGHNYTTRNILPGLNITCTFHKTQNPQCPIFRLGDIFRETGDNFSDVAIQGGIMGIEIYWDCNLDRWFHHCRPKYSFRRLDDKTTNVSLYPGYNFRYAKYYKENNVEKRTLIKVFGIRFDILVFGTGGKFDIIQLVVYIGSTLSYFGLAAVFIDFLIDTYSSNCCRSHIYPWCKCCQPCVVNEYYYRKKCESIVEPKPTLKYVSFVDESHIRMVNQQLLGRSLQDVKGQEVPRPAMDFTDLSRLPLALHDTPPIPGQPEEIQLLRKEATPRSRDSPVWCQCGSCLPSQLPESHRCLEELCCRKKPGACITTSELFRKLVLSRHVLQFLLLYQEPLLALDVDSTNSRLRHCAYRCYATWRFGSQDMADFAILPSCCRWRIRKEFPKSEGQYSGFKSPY
Chain of Human recombinant NLRP3 (Q96P20 whole entry): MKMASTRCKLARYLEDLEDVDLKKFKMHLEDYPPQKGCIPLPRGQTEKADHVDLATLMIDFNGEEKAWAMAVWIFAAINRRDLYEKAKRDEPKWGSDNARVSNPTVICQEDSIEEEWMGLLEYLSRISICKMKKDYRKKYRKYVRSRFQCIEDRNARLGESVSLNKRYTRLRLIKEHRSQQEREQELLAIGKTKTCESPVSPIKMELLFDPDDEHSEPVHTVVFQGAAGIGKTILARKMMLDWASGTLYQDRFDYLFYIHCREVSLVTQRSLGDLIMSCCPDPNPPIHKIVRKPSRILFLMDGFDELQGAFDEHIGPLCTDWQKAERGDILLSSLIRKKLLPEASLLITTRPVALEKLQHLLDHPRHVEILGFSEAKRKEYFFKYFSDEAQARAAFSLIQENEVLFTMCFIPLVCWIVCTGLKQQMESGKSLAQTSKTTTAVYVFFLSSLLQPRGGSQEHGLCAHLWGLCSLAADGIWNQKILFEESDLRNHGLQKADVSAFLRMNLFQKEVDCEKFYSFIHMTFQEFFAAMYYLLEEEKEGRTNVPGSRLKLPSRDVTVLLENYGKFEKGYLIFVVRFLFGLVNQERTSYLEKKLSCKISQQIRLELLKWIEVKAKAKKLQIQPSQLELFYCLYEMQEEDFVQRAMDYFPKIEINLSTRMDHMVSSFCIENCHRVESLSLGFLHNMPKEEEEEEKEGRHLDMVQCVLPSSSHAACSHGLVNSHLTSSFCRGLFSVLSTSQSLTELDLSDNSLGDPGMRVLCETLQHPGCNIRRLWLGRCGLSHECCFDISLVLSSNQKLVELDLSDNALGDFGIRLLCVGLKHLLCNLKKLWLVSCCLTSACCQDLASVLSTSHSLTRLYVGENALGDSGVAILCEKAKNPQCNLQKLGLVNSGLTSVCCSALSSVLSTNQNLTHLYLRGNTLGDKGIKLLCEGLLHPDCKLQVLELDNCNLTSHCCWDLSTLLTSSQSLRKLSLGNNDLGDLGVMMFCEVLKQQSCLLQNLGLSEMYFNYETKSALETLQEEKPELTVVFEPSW

SMILES: CS(=O)(=O)CCC#N [OLT1177]
- release of IL-1β ([1]; J774A.1 (Fig. S7B), LPS/nigericin, OLT1177 in combination with ACHP): to the levels of unstimulated cells
- reduction of IL-1β secretion, OLT1177 compared with MCC950 ([1]; J774A.1, LPS and ATP, 10 to 0.01 µM): comparable
- IL-1β release ([1]; J774A.1, LPS and nigericin): inhibited
- TNFα levels ([1]; J774A.1, LPS and nigericin): without affecting
- TNFα levels in supernatants ([1]; J774A.1, LPS/ATP): no effect
- intracellular level of the IL-1β and caspase-1 precursors ([1]; J774A.1, LPS/ATP): no changes
- reduction of IL-1β secretion ([1]; J774A.1, LPS/ATP, nanomolar concentrations of OLT1177): 50%
- concentration that significantly reduced IL-1β release ([1]; in vitro, across cell types): ≤ 1 µM
- inhibition at 1 µM ([2]; read-out: maximal inhibition of IL-1β secretion): 60%
- inhibition at 1 µM ([2]; read-out: maximal inhibition of IL-18 secretion): 70%
- reduction of activated caspase-1 in cell lysates [3]: 35%
- release of LDH (cell death) [4]: significantly reduced
- mRNA levels of nlrp3, asc, caspase1, il1b, and il18 [5]: no effect
- inhibition at 10 µM [6]: 70%
- reduction in Src activation (phosphorylation) [7]: 26%
- reduction in Fyn phosphorylation [8]: 35%
- reduction in Hck phosphorylation [9]: 43%
- reduction in STAT3 phosphorylation [10]: 33%
- NLRP3-mediated ASC recruitment (immunoprecipitation) [11]: reduction
- ATPase activity of recombinant NLRP3 [12]: inhibited
- ASC speck structures (immunofluorescence) [13]: reduction
- NLRP3-ASC association (FRET intensity) [13]: significant lower
- NLRP3 and caspase-1 association (FRET) [14]: reduced
- BzATP-induced ion current change (P2X7R activation) [15]: not affected
- release of IL-1β and TNFα following NLRC4 inflammasome activation [16]: no effect
- release of IL-1β and TNFα following AIM2 inflammasome activation [17]: no effect
- total intracellular pool of the IL-1β precursor ([18]; LPS/ATP): without affecting
- release of IL-1β ([18]; LPS/ATP, 0.1, 1, and 10 µM): prevented
- caspase-1 activity [19]: reduced
- il1b, caspase1, and nlrp3 mRNA levels [20]: without affecting
- reduction of peritoneal fluid CXCL1 [21, 23]: 30%
- reduction of peritoneal fluid IL-6 [21, 23]: 44%
- reduction of peritoneal fluid myeloperoxidase (MPO) [21, 23]: 80%
- TNFα content in lung, liver, spleen, and skeletal muscle [21, 24]: no significant changes
- total IL-1β content in lung, liver, spleen, and skeletal muscle [21, 24]: significantly decreased
- muscle ATP [22]: higher levels

— publication PMC5816172 (Proceedings of the National Academy of Sciences of the …, 2018)
